From article PMC6045484 (ACS Omega, 2018)
Converted amounts (≈) assume the structure as drawn.

Tests used:
[1] = test system: P. falciparum (D6); assay: in vitro antimalarial activity, plasmodial LDH; format: cell-based, Plasmodium falciparum; conditions: Plasmodium falciparum, D6, 72 h, read-out: P. falciparum (D6) IC50
[2] = test system: P. falciparum (W2); assay: in vitro antimalarial activity, plasmodial LDH; format: cell-based, Plasmodium falciparum; conditions: Plasmodium falciparum, W2, 72 h, read-out: P. falciparum (W2) IC50, CQ-resistant W2 strain, 72 h
Summary of the method: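 P. falciparum-infected erythrocytes (2% parasitemia, 2% hematocrit) in RPMI 1640 with 10% human serum and 60 μg/mL amikacin. Exposed to test compound dilutions for 72 h at 37 °C under 90% N2/5% O2/5% CO2. LDH measured with Malstat reagent (30 min, room temperature), then NBT/PES for 1 h in the dark, stopped with 5% acetic acid, read at 650 nm. IC50 from dose-response curves.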

[3] = test system: SK-MEL, KB, BT-549, SK-OV-3, VERO and LLC-PK1 cells; assay: cytotoxicity, neutral red uptake assay; format: cell-based, mammalian; conditions: highest test concentration 4760 ng/mL
Summary of the method: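 Cells seeded at 25 000/well and allowed 24 h to reach confluence. Test compound was then added and incubated 48 h. Viable cells were counted by a modified neutral red uptake method. The panel was four human cancer lines and two noncancerous mammalian kidney lines. Doxorubicin served as positive control and DMSO as negative control.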

[4] = test system: L. donovani promastigotes; assay: in vitro antileishmanial activity, alamarBlue assay; format: cell-based, Leishmania donovani; conditions: Leishmania donovani, 48 h; for IC50: read-out: L. donovani IC50, promastigotes, 48 h; for IC90: read-out: L. donovani IC90, promastigotes, 48 h
[5] = test system: C. albicans ATCC90028; assay: in vitro antifungal activity; format: cell-based, Candida albicans; conditions: Candida albicans; for IC50: ATCC90028, read-out: C. albicans IC50; for MFC: ATCC90028, read-out: C. albicans MFC; for MIC: ATCC90028, read-out: C. albicans MIC
Summary of the method: (§1)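 Modified NCCLS broth method in Sabouraud dextrose. Inoculum set by OD630 to 1.5 × 10^3 CFU/mL. Test compound serially diluted in 20% DMSO/saline, duplicate wells, up to 20 μg/mL. Incubated 70–74 h at 35 °C; 530 nm read before and after. IC50 is 50% growth inhibition; MIC is no detectable growth. MFC from clear wells subcultured on agar. Amphotericin B control.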

[6] = test system: C. neoformans ATCC90113; assay: in vitro antifungal activity; format: cell-based, Cryptococcus neoformans; conditions: Cryptococcus neoformans; for IC50: ATCC90113, read-out: C. neoformans IC50; for MFC: ATCC90113, read-out: C. neoformans MFC; for MIC: ATCC90113, read-out: C. neoformans MIC
Summary of the method: as §1

[7] = test system: A. fumigatus ATCC 90906; assay: in vitro antifungal activity; format: cell-based, Aspergillus fumigatus; conditions: Aspergillus fumigatus; for IC50: ATCC90906, read-out: A. fumigatus IC50; for MFC: ATCC90906, read-out: A. fumigatus MFC; for MIC: ATCC90906, read-out: A. fumigatus MIC
Summary of the method: as §1

[8] = test system: SA (ATCC29213); assay: in vitro antibacterial activity; format: cell-based; conditions: Staphylococcus aureus; for IC50: ATCC29213, read-out: IC50 (concentration that affords 50% growth inhibition), SA; for MBC: ATCC29213, read-out: MBC (minimum bactericidal concentration), SA; for MIC: ATCC29213, read-out: MIC, SA
Summary of the method: (§2)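 Test compound serially diluted in 20% DMSO/saline and plated in duplicate, up to 20 μg/mL. Inoculum in cation-adjusted Mueller–Hinton broth, pH 7.3, set by OD630 to 5 × 10^5 CFU/mL. Incubated 16–20 h at 35 °C; 530 nm read before and after. IC50 is 50% growth inhibition; MIC is no detectable growth. MBC from clear wells subcultured on agar. Ciprofloxacin control.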

[9] = test system: MRSA (ATCC33591); assay: in vitro antibacterial activity; format: cell-based, methicillin-resistant Staphylococcus aureus; conditions: Staphylococcus aureus, ATCC33591|MRSA, read-out: MIC, MRSA
Summary of the method: as §2

[10] = test system: M. intracellulare (ATCC23068); assay: in vitro antibacterial activity, modified alamarBlue procedure; format: cell-based, Mycobacterium intracellulare; conditions: Mycobacterium intracellulare; for IC50: ATCC23068, read-out: IC50 (concentration that affords 50% growth inhibition), M. intracellulare; for MBC: ATCC23068, read-out: MBC (minimum bactericidal concentration), M. intracellulare; for MIC: ATCC23068, read-out: MIC, M. intracellulare
Summary of the method: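 Modified alamarBlue microplate method. Test compound serially diluted in 20% DMSO/saline, duplicate wells, up to 20 μg/mL. Inoculum 2.0 × 10^6 CFU/mL in Middlebrook 7H9 with OADC, pH 7.3, containing 5% alamarBlue. Incubated 70–74 h at 37 °C, 10% CO2; fluorescence 544ex/590em read before and after. MIC: no blue-to-pink change. MBC by subculturing blue wells on agar. Ciprofloxacin control.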

SMILES | IC50 [1] [µg/mL] | IC50 [2] [µg/mL] | cytotoxicity CTX [3] | IC50 [4] [µg/mL] | IC50 [5] [µg/mL] | MFC [5] [µg/mL] | MIC [5] [µg/mL] | IC50 [6] [µg/mL] | MFC [6] [µg/mL] | MIC [6] [µg/mL] | IC50 [7] [µg/mL] | MFC [7] [µg/mL] | MIC [7] [µg/mL] | IC50 [8] [µg/mL] | MBC [8] [µg/mL] | MIC [8] [µg/mL] | MIC [9] [µg/mL] | IC50 [10] [µg/mL] | MBC [10] [µg/mL] | MIC [10] [µg/mL] | also measured
CCCCCOc1c(OC)cc(NC(C)CCCNC(=O)C(N)Cc2cc3ccccc3[nH]2)c2nc(C(C)(C)C)ccc12 (stereo not shown) [compound 98, 2-Amino-N-(4-(2-tert-butyl-6-methoxy-5-(pentyloxy)quinolin-8-ylamino)pentyl)-3-(1H-indol-2-yl)propanamide] | > 4.76 | > 4.76 | NC (NC, not cytotoxic up to 4760 ng/mL (4.76 μg/mL)) | 1.81 (≈ 3.08 µM) | 18.8 (≈ 31.9 µM) | > 20 | > 20 | 1.21 (≈ 2.06 µM) | 2.5 (≈ 4.25 µM) | 2.5 (≈ 4.25 µM) | > 20 | > 20 | > 20 | 1.95 (≈ 3.32 µM) | 10 (≈ 17 µM) | 5 (≈ 8.51 µM) | 5 (≈ 8.51 µM) | 8.47 (≈ 14.4 µM) | 20 (≈ 34 µM) | 10 (≈ 17 µM) | IC90 [4]: 2.93 µg/mL (≈ 4.98 µM)
CCCCCCCOc1c(OC)cc(NC(C)CCCNC(=O)C(N)Cc2ccccc2)c2nc(C(C)(C)C)ccc12 (stereo not shown) [compound 112, 2-Amino-N-(4-(2-tert-butyl-5-(heptyloxy)-6-methoxyquinolin-8-ylamino)pentyl)-3-phenylpropanamide] | 3.2 (≈ 5.55 µM) | 2.2 (≈ 3.81 µM) | NC (NC, not cytotoxic up to 4760 ng/mL (4.76 μg/mL)) | 20 (≈ 34.7 µM) | > 20 | > 20 | > 20 | 4.56 (≈ 7.91 µM) | 5 (≈ 8.67 µM) | 5 (≈ 8.67 µM) | > 20 | > 20 | > 20 | 4.06 (≈ 7.04 µM) | 10 (≈ 17.3 µM) | 10 (≈ 17.3 µM) | 10 (≈ 17.3 µM) | > 20 | > 20 | > 20 | IC90 [4]: 36 µg/mL (≈ 62.4 µM)
CCCCCOc1c(OC)cc(NC(C)CCCNC(=O)C(N)C(C)CC)c2nc(C(C)(C)C)ccc12 (stereo not shown) [compound 96, 2-Amino-N-(4-(2-tert-butyl-6-methoxy-5-(pentyloxy)quinolin-8-ylamino)pentyl)-3-methylpentanamide] | > 4.76 | > 4.76 | NC (NC, not cytotoxic up to 4760 ng/mL (4.76 μg/mL)) | 8.65 (≈ 16.8 µM) | > 20 | > 20 | > 20 | 4.95 (≈ 9.62 µM) | 10 (≈ 19.4 µM) | 10 (≈ 19.4 µM) | > 20 | > 20 | > 20 | 5.35 (≈ 10.4 µM) | 20 (≈ 38.9 µM) | 10 (≈ 19.4 µM) | 10 (≈ 19.4 µM) | 12.2 (≈ 23.7 µM) | 20 (≈ 38.9 µM) | 20 (≈ 38.9 µM) | IC90 [4]: 32.6 µg/mL (≈ 63.4 µM)
CCCCCCOc1c(OC)cc(NC(C)CCCNC(=O)C(C)N)c2nc(C(C)(C)C)ccc12 (stereo not shown) [compound 107, 2-Amino-N-(4-(2-tert-butyl-5-(hexyloxy)-6-methoxyquinolin-8-ylamino)pentyl)-propanamide] | > 4.76 | > 4.76 | NC (NC, not cytotoxic up to 4760 ng/mL (4.76 μg/mL)) | 17.1 (≈ 35.2 µM) | > 20 | > 20 | > 20 | > 20 | > 20 | > 20 | > 20 | > 20 | > 20 | > 20 | > 20 | > 20 | > 20 | > 20 | > 20 | > 20 | IC90 [4]: 37.3 µg/mL (≈ 76.7 µM)
CCCCCCOc1c(OC)cc(NC(C)CCCNC(=O)C(N)CCCNC(=N)N)c2nc(C(C)(C)C)ccc12 (stereo not shown) [compound 101, 2-Amino-N-(4-(2-tert-butyl-5-(hexyloxy)-6-methoxyquinolin-8-ylamino)pentyl)-5-guanidinopentanamide] | 0.8 (≈ 1.4 µM) | 0.33 (≈ 0.577 µM) | NC (NC, not cytotoxic up to 4760 ng/mL (4.76 μg/mL)) |  | > 20 | > 20 | > 20 | 14.3 (≈ 25 µM) | > 20 | > 20 | > 20 | > 20 | > 20 | 8.87 (≈ 15.5 µM) | > 20 | > 20 | > 20 | 18.4 (≈ 32.2 µM) | > 20 | 20 (≈ 35 µM) | 
